Bioassay records (PubChem)
ASAP1 inh: inhibitors of human ASAP1 ArfGAP activity | 360,000 compounds, 0.19% hits | ASAP1-stimulated ARF1 GTP hydrolysis, GDP FP detection | AID 624377 | inhibition, % at 16.5 µM; in the data active = inhibition above about 25%
Target sequence (Q9ULH1 325-724 limits assumed): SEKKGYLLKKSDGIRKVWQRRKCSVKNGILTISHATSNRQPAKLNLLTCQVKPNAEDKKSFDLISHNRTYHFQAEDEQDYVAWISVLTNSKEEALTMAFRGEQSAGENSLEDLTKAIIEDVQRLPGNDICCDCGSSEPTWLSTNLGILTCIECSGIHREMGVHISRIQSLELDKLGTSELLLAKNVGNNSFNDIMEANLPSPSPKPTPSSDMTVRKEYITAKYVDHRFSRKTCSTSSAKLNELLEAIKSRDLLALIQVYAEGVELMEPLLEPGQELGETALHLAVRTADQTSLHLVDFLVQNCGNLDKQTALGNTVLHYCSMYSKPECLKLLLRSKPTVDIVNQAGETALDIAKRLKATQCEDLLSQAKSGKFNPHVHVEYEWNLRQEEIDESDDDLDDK
NadD block: blocks S. aureus nicotinate mononucleotide adenylyltransferase | inhibition, % at 20 µM | purified NadD enzyme, colorimetric absorbance read-out | 360,000 compounds, 0.78% hits; in the data active = inhibition above about 26%
ARFGAP1 inhibitor: inhibits rat ARF GTPase activating protein 1. 360,000 compounds, 0.26% hits. Arfgap1-stimulated ARF1 GTP hydrolysis, GDP FP detection. inhibition, % at 16.5 µM;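 active = inhibition above a per-plate limit, mean inhibition of low control wells plus 3 SD, cut at about 25% in these data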
Target sequence (Q62848 1-136 limits assumed): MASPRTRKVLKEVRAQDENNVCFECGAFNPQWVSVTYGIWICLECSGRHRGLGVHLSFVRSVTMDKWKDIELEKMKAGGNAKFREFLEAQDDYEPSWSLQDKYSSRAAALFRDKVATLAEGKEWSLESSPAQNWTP
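System: truncated rat Arfgap1 GAP domain / Medium: HEPES-based buffer, pH 7.5 / Also added: N-terminally truncated human ARF1-GTP substrate / Incubation: enzyme reaction 120 min at 25 °C after 20 min preincubation / Measured by: FP of antibody-bound GDP Alexa 633 tracer, ex 620/em 688 nm / Replicates: singlicate, each compound tested once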
rCAG binder: binds r(CAG) RNA repeats. 370,000 compounds, 1.3% hits. r(CAG) RNA repeat, TO-PRO-1 dye displacement fluorescence. inhibition, % at 3 µM. AID 651821;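 active = inhibition above the plate cutoff, the mean of all test compounds on that plate plus 3 SD, cut at about 35% in these data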;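 note: higher means more dye released from RNA so lower well fluorescence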
NadD conf: confirmation of Staphylococcus aureus NadD inhibitors; shares compounds with NadD block; purified S. aureus NadD, colorimetric enzyme assay; inhibition, % at 20 µM; 2,000 compounds, 13% hits; AID 624309; in the data active = inhibition mostly above about 42%, no sharp cut-off; inactive = mostly below about 42%
Each line names hits and unclear results; the compound was inactive in the other large screens (follow-up assays come after a bar, where shown). Compounds with a hit are over-represented: about 2.2% of the library has one in this group of screens.

Cc1nc(SCC(=O)c2cc3ccccc3oc2=O)c(C#N)c(-c2cccs2)c1C(=O)Nc1ccccc1	NadD block 33 | NadD conf inactive
NC1=NC(=O)/C(=C/c2ccc(-c3ccc(S(N)(=O)=O)cc3)o2)S1	none
C[C@@H]1/C=C/CC(=O)N[C@H](c2cccc(Br)c2)[C@H](C)/C=C/CC(=O)N[C@@H]1c1cccc(Br)c1	none (no result: ASAP1 inh, NadD block, ARFGAP1 inhibitor)
Cc1ccc(-c2cc(-c3ccc(Cl)cc3)c(C#N)c(N)n2)o1	NadD block 59 | NadD conf 71
Cc1cccn2c(=O)c3cc(S(=O)(=O)c4ccc(F)cc4)c(=N)n(Cc4ccco4)c3nc12	NadD block 35 | NadD conf inactive
c1ccc(OCCn2cnc3ccccc32)cc1	none
CCCNC(=O)C1(C)CCN(Cc2csc3ccccc23)C1 (centres undefined)	none
Cc1noc(/C=C/c2ccco2)c1S(=O)(=O)N1CCC(C(=O)N2c3ccccc3CC2C)CC1 (centres undefined)	NadD block 38.5 | NadD conf inactive
O=C(OCC(=O)N1CCCCCC1)c1cc(S(=O)(=O)N2CCOCC2)ccc1F	none
CC(C)C[C@H]1CNC(=S)N1C[C@H]1CCCN1C[C@H](Cc1ccccc1)N1C[C@H](Cc2ccc(O)cc2)N(CC2CCCCCC2)C1=S	NadD block 42 | NadD conf inactive
CC(C)C(=O)OCCCN1CCC2(CCC(c3ccccc3)CC2)C1=O (centres undefined)	none (no result: ASAP1 inh, NadD block, ARFGAP1 inhibitor)
N#C/C(=C\c1ccc(-c2cccc([N+](=O)[O-])c2)o1)C(=O)Nc1nc(-c2cccs2)cs1	NadD block 42 | NadD conf inactive
CCCCCCCCN1C(=O)[C@@H](CC(=O)N2CCN(C(=O)C3CC3)CC2)C[C@@]2(C(=O)OC)C1=C[C@H](C1CCCC1)O[C@@H]2C	none (no result: NadD block)
C[C@H](CO)N1C[C@H](C)[C@H](CN(C)C(=O)Nc2cccc(F)c2)Oc2cc(Br)ccc2S1(=O)=O	none (no result: NadD block)
COc1ccccc1NS(=O)(=O)c1ccc(N/N=C/c2c(C)nn(-c3ccccc3)c2N2CCCC2)c([N+](=O)[O-])c1	NadD block 38.0 | NadD conf inactive
Nc1cc(=O)[nH]c(SCC(=O)N2CCN(S(=O)(=O)c3ccc4ccccc4c3)CC2)n1	none
CNC(=O)c1[nH]cnc1C(=O)Nc1cccc(C)c1	none
O=C(CCCn1c(=S)[nH]c2cc3c(cc2c1=O)OCO3)N1CCN(c2ccc(Cl)cc2)CC1	NadD block 35 | NadD conf inactive
Cn1cc(/C=C(\C#N)C(=O)Nc2ncc(Cc3ccc(Cl)cc3)s2)c2ccccc21	NadD block 31 | NadD conf inactive
Cc1ccc(CNC(=O)c2ccc(N3CCC4(CC3)CC(c3cccc(Br)c3)=NO4)c(NC(=O)c3ccc(Cl)c([N+](=O)[O-])c3)c2)cc1	NadD block 33.7 | NadD conf inactive
O=[N+]([O-])c1ccccc1S(=O)(=O)Nc1ccc(S(=O)(=O)Nc2nccs2)cc1	none
COC(=O)c1cc2c(c3c4cc(OC)ccc4n(S(=O)(=O)c4ccc(C)cc4)c13)C(=O)N(C)C2	none (no result: NadD block)
COc1ccc(CCn2c(=N)c(S(=O)(=O)c3ccc(Cl)cc3)cc3c(=O)n4ccccc4nc32)cc1	NadD block 30 | NadD conf inactive
N#CCC(=O)Nc1ccc(C(=O)OCC(=O)Nc2ccc3ccccc3c2)cc1	NadD block 46 | NadD conf inactive
O=C(OC12CCCN(C1)/C(=C/c1ccncc1)C2)c1ccco1 (centres undefined)	none (no result: ASAP1 inh, NadD block, ARFGAP1 inhibitor)
CCc1ccc(N2CSC3=C(C#N)C(c4cccs4)CC(=O)N3C2)cc1 (centres undefined)	NadD block 72 (no result: ASAP1 inh, ARFGAP1 inhibitor, rCAG binder) | NadD conf inactive
COCCOC(=O)c1c(C)oc2ccc(NS(=O)(=O)c3cccs3)cc12	none
CCCCn1c(NC(=O)CC)c(C#N)c2nc3ccccc3nc21	none
COc1ccc(C(C[N+](=O)[O-])c2c(-c3ccccc3)cc3ccccn23)c(OC)c1 (centres undefined)	NadD block 33 | NadD conf inactive
N/C(=N\c1nc(CSc2ccc(Cl)cc2)cc(=O)[nH]1)Nc1cccc2ccccc12	NadD block 27 | NadD conf inactive
CCOc1cc(-c2cc(-c3ccc(C)o3)nc(N)c2C#N)ccc1O	none
Cc1cccc(NC(=O)CCN2CCN(C)CC2)c1	none
O=C(c1ccc2c(=O)n(Cc3ccco3)c(=S)[nH]c2c1)N1CCN(Cc2ccccc2)CC1	NadD block 56 | NadD conf 36
OCC[C@H]1C[C@H](O)[C@@H](O)[C@@]2(CCCc3ccccc3O2)O1	none
CC(C)c1ccc(/C=C2\SC(=O)N(CC(=O)NCCCn3ccnc3)C2=O)cc1	NadD block 33.6 | NadD conf inactive
CN1CCN(C(=O)c2ccc3c(=O)n(Cc4ccco4)c(=S)[nH]c3c2)CC1	none
CCOC(=O)c1c(-c2ccc(OC)cc2)csc1NC(=O)CSc1ccccc1	none
Nc1ccc2cc3ccccc3cc2c1	none
CC(=O)c1cccc(NC(=O)C2C3C=CC(C3=C(c3ccccc3)c3ccccc3)C2C(=O)O)c1 (centres undefined)	NadD block 37 | NadD conf 50
Cc1ccc(Nc2n[nH]c(=S)s2)c(C)c1	none
NC(=O)c1ccsc1NC(=O)CSc1n[nH]c(N)n1	none
Cc1ccc(N2CSC3=C(C#N)C(c4cccs4)CC(=O)N3C2)cc1 (centres undefined)	NadD block 31 | NadD conf inactive
O=C1CC(=C(c2ccccc2)c2ccccc2)C(=O)N1CCCN1CCN(c2cccc(Cl)c2)CC1	none
NC(CSC(c1ccccc1)(c1ccccc1)c1ccc2c(c1)OCO2)C(=O)O (centres undefined)	NadD block 31 | NadD conf inactive
O=C(N/N=C/c1ccccn1)c1cc(-c2ccc(Br)cc2)nc2ccccc12	NadD block 32.0 | NadD conf inactive
O=c1cc(-c2ccc(OCc3ccccc3)cc2)oc2cc(OCc3ccccc3)cc(OCc3ccccc3)c12	NadD block 42 | NadD conf inactive
O=C1NC[C@H](Cc2ccccc2)N(C[C@H]2CCCN2C[C@H](Cc2ccccc2)N2C[C@H](Cc3ccc(O)cc3)N(CC3CCCCCC3)C(=O)C2=O)C1=O	NadD block 31 | NadD conf 48
Cc1ccccc1CS(=O)(=O)Cc1ccc(C(=O)Nc2ccc(F)cc2F)o1	none (no result: ASAP1 inh, NadD block, ARFGAP1 inhibitor)
COc1ccc(OC)c(NC(=O)C2(C)CCN2Cc2ccc(OC)c3ccccc23)c1 (centres undefined)	none
Cc1ccc(S(=O)(=O)Nc2ccc(Nc3nccn4c(-c5cccc(OC(F)(F)F)c5)cnc34)cc2)cc1	NadD block 33 | NadD conf 53
CC[N+](CC)(CC)CCCCOc1ccc2c(c1)C(=O)c1cc(OCCCC[N+](CC)(CC)CC)ccc1-2	NadD block 31 | NadD conf inactive
Oc1nc(Nc2ccc(Cl)cc2Cl)sc1/C=C1\C=Nc2ccccc21	NadD block 41.7 | NadD conf inactive
NS(=O)(=O)c1ccc(CCNC(=O)CCCCCn2c(=S)[nH]c3ccc(Br)cc3c2=O)cc1	NadD block 31.1 | NadD conf inactive
COc1ccc(C(=O)Nn2c(SCc3cccc([N+](=O)[O-])c3)nc3ccccc3c2=O)cc1	NadD block 27.8 | NadD conf inactive
